The RNAGym collection of RNA variant scans (doi:10.1038/nmeth.2970)

B1: NELF-E aptamer (parent)
chain: CCCAACGACUGCCGAGCGAGAUUACGCUUGAGCGCCCCACUGAGGAUGCCCACGGGCGAUUGGGGCACGG

Variants of: B1
Assay: HiTS-RAP
Conditions: with NELF-E (Drosophila)
Outline: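 Aptamer DNA templates carrying a T7 promoter and ter site were sequenced on an Illumina GAIIx flowcell, then transcribed in situ by T7 RNA polymerase and halted by GST-Tus (30 minutes, 37°C). Clusters were imaged after 30-minute room-temperature equilibration with NELF-E-mOrange at 0.064 to 1000 nM in HEPES binding buffer, and only the first binding curve was used. Intensities were normalised to sequencing intensity and averaged per sequence. Kd came from weighted Hill fits, keeping fits with variance below 1,000,000.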

Variant	Kd
CCCAACUACUGCCAAGCGAGAUUACGCUUGAGCGCCCCACUGAGGAUGCCCACGGGCGAUUGGGGCACGG [G7U G14A]	6.59 nM
CCCAACUACUGCCUAGCGAGAUUACGCUUGAGCGCCCCACUGAGGAUGCCCACGGGCGAUUGGGGCACGG [G7U G14U]	6.73 nM
CCCAACUACUGCCGAGCGAGAUUACGCUUGUGCGCCCCACUGAGGAUGCCCACGGGCGAUUGGGGCACGG [G7U A31U]	5.33 nM
CCCAACUACUGCCGAGCGAGAUUACGCUUGGGCGCCCCACUGAGGAUGCCCACGGGCGAUUGGGGCACGG [G7U A31G]	7.34 nM
CCCAACCACUUCCGAGCGAGAUUACGCUUGAGCGCCCCACUGAGGAUGCCCACGGGCGAUUGGGGCACGG [G7C G11U]	7.68 nM
CCCAACUACUGCCGAGCGAGAUUACGCUUGAGCGCCCCACUGGGGAUGCCCACGGGCGAUUGGGGCACGG [G7U A43G]	58 nM
CCCAACUACUGCCGAGCGAGAUUACGCUUGAGCGCCCCACUGUGGAUGCCCACGGGCGAUUGGGGCACGG [G7U A43U]	84.5 nM
CCCAACUACUGCCGAGCGAGAUUACGCUUAAGCGCCCCACUGAGGAUGCCCACGGGCGAUUGGGGCACGG [G7U G30A]	6.35 nM
CCCAACUACUGCCGAGCGAGAUUACGCUUUAGCGCCCCACUGAGGAUGCCCACGGGCGAUUGGGGCACGG [G7U G30U]	7.92 nM
CCCAACUACUGCCGAGCGAGAUUACGCUUGAGCUCCCCACUGAGGAUGCCCACGGGCGAUUGGGGCACGG [G7U G34U]	7.8 nM
CCCAACUACUGCCGAGCGAGAUUACGCUUGAGCACCCCACUGAGGAUGCCCACGGGCGAUUGGGGCACGG [G7U G34A]	7.85 nM
CCCAACUACUGCCGAACGAGAUUACGCUUGAGCGCCCCACUGAGGAUGCCCACGGGCGAUUGGGGCACGG [G7U G16A]	6.97 nM
CCCAACUACUGCCGAUCGAGAUUACGCUUGAGCGCCCCACUGAGGAUGCCCACGGGCGAUUGGGGCACGG [G7U G16U]	7.06 nM
CCCAACUACUGCCGAGCGAGAUUAUGCUUGAGCGCCCCACUGAGGAUGCCCACGGGCGAUUGGGGCACGG [G7U C25U]	5.7 nM
CCCAACUACUGCCGAGCGAGAUUAGGCUUGAGCGCCCCACUGAGGAUGCCCACGGGCGAUUGGGGCACGG [G7U C25G]	5.61 nM
CCCAACCGCUGCCGAGCGAGAUUACGCUUGAGCGCCCCACUGAGGAUGCCCACGGGCGAUUGGGGCACGG [G7C A8G]	5.81 nM
CCCAACUACUGCCGAGCGUGAUUACGCUUGAGCGCCCCACUGAGGAUGCCCACGGGCGAUUGGGGCACGG [G7U A19U]	6.31 nM
CCCAACUACUGCCGAGCGGGAUUACGCUUGAGCGCCCCACUGAGGAUGCCCACGGGCGAUUGGGGCACGG [G7U A19G]	6.23 nM
CCCAACUACUGCCGAGCGAGAUUACGCUUGAGCGCCCCACUGAGGAUGCCCACGGGCGAUUGGGGUACGG [G7U C66U]	6.12 nM
CCCAACUAGUGCCGAGCGAGAUUACGCUUGAGCGCCCCACUGAGGAUGCCCACGGGCGAUUGGGGCACGG [G7U C9G]	6.28 nM
CCCAACUAUUGCCGAGCGAGAUUACGCUUGAGCGCCCCACUGAGGAUGCCCACGGGCGAUUGGGGCACGG [G7U C9U]	6.52 nM
CCCAACUACUGCCGAGCGAGAUUACGUUUGAGCGCCCCACUGAGGAUGCCCACGGGCGAUUGGGGCACGG [G7U C27U]	5.11 nM
CCCAACUACUGCCGAGCGAGAUUACGGUUGAGCGCCCCACUGAGGAUGCCCACGGGCGAUUGGGGCACGG [G7U C27G]	5.97 nM
CCCAACUCCUGCCGAGCGAGAUUACGCUUGAGCGCCCCACUGAGGAUGCCCACGGGCGAUUGGGGCACGG [G7U A8C]	7.45 nM
CCCAACUGCUGCCGAGCGAGAUUACGCUUGAGCGCCCCACUGAGGAUGCCCACGGGCGAUUGGGGCACGG [G7U A8G]	5.66 nM
CCCAACUUCUGCCGAGCGAGAUUACGCUUGAGCGCCCCACUGAGGAUGCCCACGGGCGAUUGGGGCACGG [G7U A8U]	6.38 nM

Variant	Kd
CCCAACUACUGCCGAGCGAGAUUACGCUUGAACGCCCCACUGAGGAUGCCCACGGGCGAUUGGGGCACGG [G7U G32A]	4.74 nM
CCCAACUACUGCCGAGCGAGGUUACGCUUGAGCGCCCCACUGAGGAUGCCCACGGGCGAUUGGGGCACGG [G7U A21G]	6.51 nM
CCCAACUACUGCCGAGCGAGUUUACGCUUGAGCGCCCCACUGAGGAUGCCCACGGGCGAUUGGGGCACGG [G7U A21U]	5.79 nM
CCCAACUACUGCCGAGCGAGAUUACGCUUGAGCGCCCCACUGAGGAUGCCCACGGGUGAUUGGGGCACGG [G7U C57U]	6.23 nM
CCCAACUACUGCCGAGCGAGAUUACGCUUGAGCGCCCCACUGAGGAUGCCCACGGGCGGUUGGGGCACGG [G7U A59G]	67.6 nM
CCCAACUACUGCCGAGCGAGAUUACGCUUGAGCGCCCCACUGAGGAUGCCCACGGGCGUUUGGGGCACGG [G7U A59U]	18.3 nM
CCCAACUACUGCGGAGCGAGAUUACGCUUGAGCGCCCCACUGAGGAUGCCCACGGGCGAUUGGGGCACGG [G7U C13G]	5.83 nM
CCCAACUACUGCUGAGCGAGAUUACGCUUGAGCGCCCCACUGAGGAUGCCCACGGGCGAUUGGGGCACGG [G7U C13U]	5.75 nM
CCCAACUACUGCAGAGCGAGAUUACGCUUGAGCGCCCCACUGAGGAUGCCCACGGGCGAUUGGGGCACGG [G7U C13A]	6.82 nM
CCCAACUACUGCCGAGCGAGAUUACGCUUGAGCGCCCCACUUAGGAUGCCCACGGGCGAUUGGGGCACGG [G7U G42U]	17.4 nM
CCCAACUACUGCCGAGCGAGAUUACGCUUGAGCGCCCCACUAAGGAUGCCCACGGGCGAUUGGGGCACGG [G7U G42A]	59 nM
CCCAACUACUGCCGAGCGAGAUUACGCUUGAGCGCCCCACUGAGGAUGCUCACGGGCGAUUGGGGCACGG [G7U C50U]	9.77 nM
CCCAACUACUGCCGAGCGAGAUUUCGCUUGAGCGCCCCACUGAGGAUGCCCACGGGCGAUUGGGGCACGG [G7U A24U]	6.81 nM
CCCAACUACUGCCGAGCGAGAUUGCGCUUGAGCGCCCCACUGAGGAUGCCCACGGGCGAUUGGGGCACGG [G7U A24G]	6.71 nM
CCCAACUACUGCCGAGCGAGAUUACGCUUGAGCGCCCCACUGAGGAUGCCCAUGGGCGAUUGGGGCACGG [G7U C53U]	4.6 nM
CCCAACUACUGCCGAGCGAGAUUACGCUUGAGCGCCUCACUGAGGAUGCCCACGGGCGAUUGGGGCACGG [G7U C37U]	10.5 nM
CCCAACUACUGCCGAGCGAGAUUACGCUUGAGCGCCACACUGAGGAUGCCCACGGGCGAUUGGGGCACGG [G7U C37A]	20.8 nM
CCCAACUACUGCCGAGCGAGAUUACGCUUGAGCGCCGCACUGAGGAUGCCCACGGGCGAUUGGGGCACGG [G7U C37G]	11.1 nM
CCCAACUACUGCCGAGCGAGAUUACGCUUGAGCGACCCACUGAGGAUGCCCACGGGCGAUUGGGGCACGG [G7U C35A]	8.62 nM
CCCAACUACUGCCGAGCGAGAUUACGCUUGAGCGUCCCACUGAGGAUGCCCACGGGCGAUUGGGGCACGG [G7U C35U]	8.9 nM
CCCAACCACUGCCGAGCGAGAUUACGCUUGAGCGCCCCACUGAGGAUGCCCACGGGCGAUUGGGGCACGG [G7C]	6.43 nM
CCCAACUACUGCCGAGCGAGAUUACGCUUGAGCGCCCCACUGAGGAUGCCCACGGGCGAUUGGGGCACGG [G7U]	5.55 nM
CCCAACUACUGCCGAGCGAGAUUACGCUUGAGCGCCCUACUGAGGAUGCCCACGGGCGAUUGGGGCACGG [G7U C38U]	8.98 nM
CCCAACUACUGCCGAGCGAGAUUACGCUUGAGCGCCCCACUGAGGGUGCCCACGGGCGAUUGGGGCACGG [G7U A46G]	56 nM
CCCAACUACUGCCGAGCGAGAUUACGCUUGAGCGCCCCAUUGAGGAUGCCCACGGGCGAUUGGGGCACGG [G7U C40U]	80.4 nM
CCCAACUACUGCCGAGCGAGAUUACACUUGAGCGCCCCACUGAGGAUGCCCACGGGCGAUUGGGGCACGG [G7U G26A]	5.82 nM

Variant	Kd
CCCAACUACUGCCGAGCGAGAUUACUCUUGAGCGCCCCACUGAGGAUGCCCACGGGCGAUUGGGGCACGG [G7U G26U]	6.93 nM
CCCAACUACUGCCGAGGGAGAUUACGCUUGAGCGCCCCACUGAGGAUGCCCACGGGCGAUUGGGGCACGG [G7U C17G]	6.28 nM
CCCAACUACUGCCGAGUGAGAUUACGCUUGAGCGCCCCACUGAGGAUGCCCACGGGCGAUUGGGGCACGG [G7U C17U]	6.16 nM
CCCAACAACUGCCGAGCGAGAUUACGCUUGAGCGCCCCACGGAGGAUGCCCACGGGCGAUUGGGGCACGG [G7A U41G]	6.05 nM
CCCAACUACUGGCGAGCGAGAUUACGCUUGAGCGCCCCACUGAGGAUGCCCACGGGCGAUUGGGGCACGG [G7U C12G]	6.89 nM
CCCAACUACUGUCGAGCGAGAUUACGCUUGAGCGCCCCACUGAGGAUGCCCACGGGCGAUUGGGGCACGG [G7U C12U]	5.94 nM
CCCAACUACUGCCGAGCGAGAUUACGCUUGAGCGCCCCACUGAGGAUGCCUACGGGCGAUUGGGGCACGG [G7U C51U]	7.54 nM
CCCAACCACGGCCGAGCGAGAUUACGCUUGAGCGCCCCACUGAGGAUGCCCACGGGCGAUUGGGGCACGG [G7C U10G]	6.28 nM
CCCAACUACUGCCGAGCGAGAUUACGCUUGAGCGCCCCGCUGAGGAUGCCCACGGGCGAUUGGGGCACGG [G7U A39G]	11.4 nM
CCCAACUACUGCCGAGCGAGAUUACGCUUGAGCGCCCCUCUGAGGAUGCCCACGGGCGAUUGGGGCACGG [G7U A39U]	26.9 nM
CCCAACUACUGCCGGGCGAGAUUACGCUUGAGCGCCCCACUGAGGAUGCCCACGGGCGAUUGGGGCACGG [G7U A15G]	5.56 nM
CCCAACUACUGCCGUGCGAGAUUACGCUUGAGCGCCCCACUGAGGAUGCCCACGGGCGAUUGGGGCACGG [G7U A15U]	6 nM
CCCAACUACUACCGAGCGAGAUUACGCUUGAGCGCCCCACUGAGGAUGCCCACGGGCGAUUGGGGCACGG [G7U G11A]	6.15 nM
CCCAACUACUUCCGAGCGAGAUUACGCUUGAGCGCCCCACUGAGGAUGCCCACGGGCGAUUGGGGCACGG [G7U G11U]	6.5 nM
CCCAACUACUGCCGAGCGAGAUUACGCUUGAGCGCCCCACUGAGGAUGCCCACGGGCGAUUGGGGCUCGG [G7U A67U]	9.65 nM
CCCAACUACUGCCGAGCGAGAUUACGCUUGAGCGCCCCACUGAGGAUGCCCACGGGCGAUUGGGGCGCGG [G7U A67G]	7.45 nM
CCCAACUACUGCCGAGCGAUAUUACGCUUGAGCGCCCCACUGAGGAUGCCCACGGGCGAUUGGGGCACGG [G7U G20U]	7.06 nM
CCCAACUACUGCCGAGCGAAAUUACGCUUGAGCGCCCCACUGAGGAUGCCCACGGGCGAUUGGGGCACGG [G7U G20A]	7.33 nM
CCCAACUACUGCCGAGCGAGAUUACGCUUGAGGGCCCCACUGAGGAUGCCCACGGGCGAUUGGGGCACGG [G7U C33G]	5.51 nM
CCCAACUACUGCCGAGCGAGAUUACGCUUGAGUGCCCCACUGAGGAUGCCCACGGGCGAUUGGGGCACGG [G7U C33U]	6.35 nM
CCCAACUACUGCCGAGCGAGAUUACGCUUGAGCGCUCCACUGAGGAUGCCCACGGGCGAUUGGGGCACGG [G7U C36U]	7.87 nM
CCCAACUACUGCCGAGCGAGAUUACGCUUGAGCGCCCCACUGAGGAUGCCCUCGGGCGAUUGGGGCACGG [G7U A52U]	19.3 nM
CCCAACUACUGCCGAGCGAGAUUACGCUUGAGCGCCCCACUGAGGAUGCCCGCGGGCGAUUGGGGCACGG [G7U A52G]	4.13 nM
CCCAACUACUGCCGAGCAAGAUUACGCUUGAGCGCCCCACUGAGGAUGCCCACGGGCGAUUGGGGCACGG [G7U G18A]	5.43 nM
CCCAACUACUGCCGAGCUAGAUUACGCUUGAGCGCCCCACUGAGGAUGCCCACGGGCGAUUGGGGCACGG [G7U G18U]	6.84 nM
